This note sets out measurements from ChEMBL document CHEMBL1156908, “Characterization of tunable piperidine and piperazine carbamates as inhibitors of endocannabinoid hydrolases” (J Med Chem, 2010).

The target of one series is T1, Monoglyceride lipase (Mus musculus, UniProt O35678).
T1 sequence (O35678 whole entry): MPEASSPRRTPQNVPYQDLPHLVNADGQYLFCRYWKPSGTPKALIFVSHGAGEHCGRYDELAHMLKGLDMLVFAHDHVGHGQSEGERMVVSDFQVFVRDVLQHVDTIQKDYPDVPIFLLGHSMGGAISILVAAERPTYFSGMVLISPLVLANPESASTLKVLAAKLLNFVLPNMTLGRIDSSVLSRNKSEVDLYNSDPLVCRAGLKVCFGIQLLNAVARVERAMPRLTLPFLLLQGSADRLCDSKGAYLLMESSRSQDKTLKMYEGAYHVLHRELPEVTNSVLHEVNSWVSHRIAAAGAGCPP
Kind of series: Inhibition of MAGL in mouse brain membrane. Format: cell membranes. A digest of the protocol: (§1)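 Mouse brain membrane fraction (Dounce homogenized in PBS pH 7.5, 1,400 × g debris spin, 64,000 × g 45 min pellet, resuspended) at 1 mg/ml in PBS. Inhibitor preincubated 30 min at 37°C, then FP-rhodamine 1 μM final for 30 min at 25°C. SDS-PAGE with in-gel fluorescence scanning. IC50 from fitted integrated band intensities, mean of at least triplicates.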

In series [1] the target is T2, Monoacylglycerol lipase ABHD6 (Mus musculus, UniProt Q8R2Y0).
T2 sequence (Q8R2Y0 whole entry): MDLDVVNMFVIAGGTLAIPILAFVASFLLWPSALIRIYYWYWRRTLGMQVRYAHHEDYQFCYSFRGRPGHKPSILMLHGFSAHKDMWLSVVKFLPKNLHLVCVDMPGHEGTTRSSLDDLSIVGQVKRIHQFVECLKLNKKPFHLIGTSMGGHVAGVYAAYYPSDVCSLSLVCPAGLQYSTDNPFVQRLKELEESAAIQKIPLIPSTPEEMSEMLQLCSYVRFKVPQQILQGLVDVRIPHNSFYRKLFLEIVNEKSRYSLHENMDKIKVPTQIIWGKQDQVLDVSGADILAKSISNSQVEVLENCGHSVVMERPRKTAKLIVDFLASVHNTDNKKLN
Kind of series: Inhibition of ABHD6 in mouse brain membrane. Format: cell membranes. In outline:
as §1

Series [2] concerns the target T3, Patatin-like phospholipase domain-containing protein 6 (Mus musculus) (UniProt Q3TRM4).
T3 sequence (whole entry): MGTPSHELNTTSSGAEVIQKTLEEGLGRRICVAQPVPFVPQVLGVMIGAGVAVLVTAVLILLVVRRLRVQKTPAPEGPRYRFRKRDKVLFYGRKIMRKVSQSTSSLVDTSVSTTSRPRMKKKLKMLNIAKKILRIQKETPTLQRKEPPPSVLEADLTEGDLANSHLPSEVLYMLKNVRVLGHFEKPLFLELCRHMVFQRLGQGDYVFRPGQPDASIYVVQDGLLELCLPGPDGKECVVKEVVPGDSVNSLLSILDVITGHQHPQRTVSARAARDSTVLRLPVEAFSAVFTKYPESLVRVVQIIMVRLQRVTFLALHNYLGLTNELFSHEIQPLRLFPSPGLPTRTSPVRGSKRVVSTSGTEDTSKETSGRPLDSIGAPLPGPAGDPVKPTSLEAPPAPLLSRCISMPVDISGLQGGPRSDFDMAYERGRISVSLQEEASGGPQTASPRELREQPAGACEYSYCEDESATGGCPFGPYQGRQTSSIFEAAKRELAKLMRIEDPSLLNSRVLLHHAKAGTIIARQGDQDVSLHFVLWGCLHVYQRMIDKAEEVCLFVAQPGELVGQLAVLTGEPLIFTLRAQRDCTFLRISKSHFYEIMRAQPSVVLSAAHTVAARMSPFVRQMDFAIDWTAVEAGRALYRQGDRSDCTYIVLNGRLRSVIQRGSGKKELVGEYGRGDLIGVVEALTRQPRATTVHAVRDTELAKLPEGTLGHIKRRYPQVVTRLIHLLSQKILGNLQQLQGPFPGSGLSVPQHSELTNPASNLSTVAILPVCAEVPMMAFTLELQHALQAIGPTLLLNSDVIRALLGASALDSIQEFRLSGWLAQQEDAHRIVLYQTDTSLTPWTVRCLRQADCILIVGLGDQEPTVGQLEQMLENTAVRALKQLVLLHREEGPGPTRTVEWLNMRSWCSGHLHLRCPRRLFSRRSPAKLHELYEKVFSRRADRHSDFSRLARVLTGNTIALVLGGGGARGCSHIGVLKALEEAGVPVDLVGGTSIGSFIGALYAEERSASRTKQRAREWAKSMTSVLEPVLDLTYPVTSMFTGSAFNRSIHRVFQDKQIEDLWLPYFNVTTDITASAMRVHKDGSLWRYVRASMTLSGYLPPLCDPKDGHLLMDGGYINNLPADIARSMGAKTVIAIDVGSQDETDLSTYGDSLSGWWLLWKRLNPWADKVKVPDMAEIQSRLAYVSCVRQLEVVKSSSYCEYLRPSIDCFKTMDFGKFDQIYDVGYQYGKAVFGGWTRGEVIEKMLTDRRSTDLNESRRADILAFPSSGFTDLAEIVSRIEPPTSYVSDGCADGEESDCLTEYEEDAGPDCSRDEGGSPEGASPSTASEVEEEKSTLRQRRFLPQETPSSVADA
Kind of series: Inhibition of NTE in mouse brain membrane at 100 uM. Format: cell membranes. A digest of the protocol:
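Competitive ABPP on mouse brain membrane proteome at 1 mg/ml in PBS. Inhibitor at 100 μM for 30 min at 37°C, then FP-rhodamine 1 μM final for 30 min at 25°C. SDS-PAGE and in-gel fluorescence scanning. Percent loss of NTE band labeling.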

The target in series [3] is T4, Fatty-acid amide hydrolase 1 (Mus musculus, UniProt O08914).
T4 sequence (O08914 whole entry): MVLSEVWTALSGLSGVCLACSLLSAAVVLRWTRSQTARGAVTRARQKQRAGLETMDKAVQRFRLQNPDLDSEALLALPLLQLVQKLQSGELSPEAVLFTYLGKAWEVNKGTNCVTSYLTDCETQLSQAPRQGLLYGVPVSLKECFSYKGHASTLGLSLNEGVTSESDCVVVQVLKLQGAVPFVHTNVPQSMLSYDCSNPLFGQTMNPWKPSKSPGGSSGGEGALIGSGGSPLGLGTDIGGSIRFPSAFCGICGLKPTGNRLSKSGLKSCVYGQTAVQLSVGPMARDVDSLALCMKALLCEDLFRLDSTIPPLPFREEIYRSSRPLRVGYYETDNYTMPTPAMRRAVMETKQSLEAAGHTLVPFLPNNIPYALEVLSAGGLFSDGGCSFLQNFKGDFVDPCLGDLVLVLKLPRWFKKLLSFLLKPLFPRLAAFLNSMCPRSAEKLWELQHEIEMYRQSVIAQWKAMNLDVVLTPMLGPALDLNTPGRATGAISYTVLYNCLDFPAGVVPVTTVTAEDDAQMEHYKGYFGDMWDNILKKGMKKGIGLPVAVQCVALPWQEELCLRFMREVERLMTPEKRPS
Kind of series: Inhibition of FAAH in mouse brain membrane. Type of series: cell membranes. A digest of the protocol: as §1

Series [4] addresses T5, Patatin-like phospholipase domain-containing protein 6 (Mus musculus, UniProt Q3TRM4).
T5 sequence (Q3TRM4 whole entry): T3 sequence (whole entry)
Kind of series: Inhibition of NTE in mouse brain membrane. Type of series: cell membranes. In outline: as §1

Series [5] is filed under the species Mus musculus. Kind of series: Selectivity ratio of IC50 for mouse FAAH to IC50 for mouse MAGL. In outline: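 Competitive ABPP on mouse brain membrane proteome (Dounce-homogenized in PBS pH 7.5, 64,000 × g pellet, resuspended), diluted to 1 mg/ml in PBS. Inhibitor preincubated 30 min at 37°C, then FP-rhodamine 1 μM final for 30 min at 25°C. SDS-PAGE and in-gel fluorescence scanning. IC50s for FAAH and MAGL come from integrated band intensities, means of ≥3 runs; the ratio is taken from these.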

Series [6] relates to Mus musculus. Kind of series: In vivo inhibition of FAAH in mouse at 100 mg/kg, po. Type of series: functional, organism-based. On the set-up: dose 100 mg/kg.
The subject of series [7] is Mus musculus. Kind of series: Toxicity in mouse assessed as death at 20 mg/kg, ip for 6 days. Particulars: in vivo, 144 h. Format: organism-based. On the set-up: dose 20 mg/kg, route intraperitoneal.
In series [8] the test system is Mus musculus. Kind of series: In vivo inhibition of MAGL in mouse at 20 mg/kg, ip. Type of series: functional, organism-based. Also noted: dose 20 mg/kg.
The test system of series [9] is Mus musculus. Kind of series: In vivo inhibition of FAAH in mouse at 20 mg/kg, ip. Type of series: functional, organism-based. Also noted: dose 20 mg/kg.
The subject of series [10] is Mus musculus. Kind of series: In vivo inhibition of MAGL in mouse at 100 mg/kg, po. Type of series: functional, organism-based. Also noted: dose 100 mg/kg.

Active and inactive are the calls of the source. The calls are words filed in the database; no cut-off is given here.

`O=C(Oc1ccc([N+](=O)[O-])cc1)N1CCN(Cc2cccc(Oc3cc(Cl)cc(Cl)c3)c2)CC1`: the IC50 (on Monoglyceride lipase; in series [1]; in series [3]; in series [4]) was > 100000 nM each time. This compound also showed an inhibition in series [2] of 0%.
Consider `COc1ccc(Oc2cccc(CN3CCN(C(=O)Oc4ccc([N+](=O)[O-])cc4)CC3)c2)cc1`, for which the IC50 is 130 nM on Monoglyceride lipase, 460 nM in series [1], 90 nM in series [3] and 2900 nM in [4]. The inhibition in series [2] is 60%.
Take `Cc1ccc(Oc2cccc(CN3CCN(C(=O)Oc4ccc([N+](=O)[O-])cc4)CC3)c2)cc1`: the IC50 at Monoglyceride lipase came to 500 nM; in series [1], 1130 nM; in [3], 40 nM; in [4], 3000 nM. The inhibition in series [2] was found to be 70%.
Turning to `O=C(Oc1ccc([N+](=O)[O-])cc1)N1CCN(Cc2cc(Br)ccc2O)CC1`, the IC50 against Monoglyceride lipase worked out at 90 nM; in [1], 130 nM; in [3], 720 nM; in [4], 3240 nM. Moreover, in series [2], the inhibition is 73%.
Regarding `COc1cccc(C(O)(c2cccc(OC)c2)C2CCN(C(=O)Oc3ccc([N+](=O)[O-])cc3)CC2)c1`, the IC50 against Monoglyceride lipase is 560 nM; in series [1], 460 nM; in series [3], 5830 nM. The Ratio IC50 in the series listed under Mus musculus [5] is 10.
Regarding `O=C(Oc1ccc([N+](=O)[O-])cc1)N1CCC(C(O)(c2ccc3ccccc3c2)c2ccc3ccccc3c2)CC1`, the IC50 came out at 810 nM on Monoglyceride lipase, 3430 nM in [1] and 4690 nM in [3]. In the series listed under Mus musculus [5], the Ratio IC50 was determined as 6.
`O=C(Oc1ccc([N+](=O)[O-])cc1)N1CCN(Cc2cccc(Oc3cccc(C(F)(F)F)c3)c2)CC1`: the IC50 on Monoglyceride lipase turned out to be 300 nM; in [1] it was 320 nM; in [3] it was 5 nM; in series [4], 14400 nM. The same compound displayed an inhibition in series [2] of 57%.
Consider `O=C(Oc1ccc([N+](=O)[O-])cc1)N1CCC(C(O)(c2ccc(Cl)cc2)c2ccc(Cl)cc2)CC1`, for which the results for the IC50 (against Monoglyceride lipase; in series [1]; in [3]) were 1100 nM, 180 nM and 3360 nM, respectively. Also, the Ratio IC50 in the series listed under Mus musculus [5] was 3.
As to `O=C(Oc1ccc([N+](=O)[O-])cc1)N1CCN(Cc2cccc(Oc3ccccn3)c2)CC1`, the IC50 amounted to 50 nM against Monoglyceride lipase, 60 nM in [1], 40 nM in [3] and 1270 nM in [4]. Further, the inhibition in series [2] was found to be 73%.
As for `O=C(Oc1ccc([N+](=O)[O-])cc1)N1CCN(Cc2cccc(Oc3ccccc3)c2)CC1`, the IC50 in series [1] is 50 nM; in series [3] it was 13 nM; in [4], > 50000 nM. Also, the result in the series with Mus musculus [6], with Mus musculus [8], in the series on Mus musculus [9] and with Mus musculus [10] was inactive. This compound showed an inhibition in series [2] of 50%. Besides, the Activity result in the series with Mus musculus [7] is reported as “Non-toxic”.
On to `O=C(Oc1ccc([N+](=O)[O-])cc1)N1CCN(Cc2ccc(-c3ccccc3OC(F)(F)F)o2)CC1`, for which the IC50 on Monoglyceride lipase was 70 nM; in [1] it was 180 nM; in series [3], 5 nM; in [4] it was 570 nM. The same compound registered an inhibition in series [2] of 81%.
